What was measured:
[1] = tested on: Homo sapiens; assay: Terminal half life in patient (6 patients) with renal insufficiency assessed as hydroxy flutamide at 250 mg, po administered as single dose 4 hrs prior to hemodialysis treatment measured at starting time of dialysis and post dialysis treatment by gas chromatography; type: ADME, organism-based; conditions: in vivo
In short: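 Group V haemodialysis males (CLcr <5 ml min−1 1.73 m−2). Single oral 250 mg flutamide (two 125 mg capsules) right after HD; after 14-day washout, same dose 4 h before HD lasting 2–4 h. Venous samples to 48 h, arterial/venous during HD, dialysate in hourly blocks. GC with 63Ni electron-capture detection. CL(HD) = dialysate Ae(HD)/arterial AUC(HD); renal CL = Ae(0,48)/AUC(0,48 h).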

[2] = tested on: Homo sapiens; assay: AUClast in patient (7 patients) with renal insufficiency at 250 mg, po assessed as hydroxy flutamide administered as single dose by gas chromatography; type: ADME, organism-based; parameters: dose 250 mg, time 0 - last, route oral; conditions: in vivo

## CC(C)C(=O)Nc1ccc([N+](=O)[O-])c(C(F)(F)F)c1 [FLUTAMIDE]
[1]
  beta t1/2: 8 h
[2]
  AUClast: 4928 ng·h/mL

Reference: ChEMBL document CHEMBL3784969, “Pharmacokinetics of flutamide in patients with renal insufficiency” (Br J Clin Pharmacol, 1999)
